Substitutions are numbered along the chain they refer to. Numbered stars: 1 amine (or outer) side, 2 acyl side, 3 side chain; on linkers, the order of the positions; unused ones are H or OH. Square brackets hold non-standard residues; d marks the D form. Peptide text beside a SMILES is read from it. * marks the point of attachment. Isonicotinoyl(2-(4-Me-2-Py)) = Cc1ccnc(-c2cc(C(=O)*)ccn2)c1; X1 = O=C([C@H](Cc1c(F)cc(O)c(F)c1F)N[*:1])[*:2]
Key:
[1] = Transient absorption of the charge-separated state, free peptide; assay type: physicochemical; conditions: 50 μM peptide, 50 mM sodium borate pH 8.3, λexc 355 nm
How it was run: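 Transient absorption decays were read at 380, 480 (Re excited state), 525 (bpy anion) and 425 nm (F3Y radical). ΔOD came from PMT voltage against the pre-flash baseline. Short decays were fitted from the maximum-amplitude point, averaging 3–6 traces.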

Y730F-α2 = target: T1, Y730F-α2 (Escherichia coli, UniProt P00452, Y730F); assay: Flash-quench transient absorption: •F3Y radical in presence of Y730F-α2; assay type: biochemical; conditions: for radical lifetime change / radical injection (in words): Y730F-α2; for •F3Y lifetime: monoexponential, 50 μM peptide
T1 sequence (P00452 1-761 Y730F): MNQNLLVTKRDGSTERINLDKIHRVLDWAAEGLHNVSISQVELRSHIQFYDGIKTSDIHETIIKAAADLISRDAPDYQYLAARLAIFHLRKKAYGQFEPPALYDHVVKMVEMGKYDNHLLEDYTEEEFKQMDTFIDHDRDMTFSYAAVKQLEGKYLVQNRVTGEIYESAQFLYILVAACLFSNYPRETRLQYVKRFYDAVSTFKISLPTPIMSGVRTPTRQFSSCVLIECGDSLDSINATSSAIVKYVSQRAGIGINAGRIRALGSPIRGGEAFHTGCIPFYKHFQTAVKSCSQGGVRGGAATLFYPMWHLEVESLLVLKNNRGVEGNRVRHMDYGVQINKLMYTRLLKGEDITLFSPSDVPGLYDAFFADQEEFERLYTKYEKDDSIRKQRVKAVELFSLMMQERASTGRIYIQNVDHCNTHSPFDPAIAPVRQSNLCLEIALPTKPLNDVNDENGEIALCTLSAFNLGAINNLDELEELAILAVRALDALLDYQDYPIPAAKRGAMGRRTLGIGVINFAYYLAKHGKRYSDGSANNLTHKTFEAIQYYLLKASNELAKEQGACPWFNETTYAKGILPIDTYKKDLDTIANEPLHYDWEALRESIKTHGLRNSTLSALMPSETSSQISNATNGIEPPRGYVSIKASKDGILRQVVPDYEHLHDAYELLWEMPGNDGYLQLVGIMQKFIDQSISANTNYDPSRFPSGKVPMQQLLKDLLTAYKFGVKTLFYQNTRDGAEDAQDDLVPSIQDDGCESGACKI
How it was run: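 Laser flash-quench transient absorption at 23 °C in 50 mM sodium borate, pH 8.3, 15 mM MgSO4, 5% v/v glycerol. Final mix: 50 μM Re-labelled test peptide, 100 μM α2 mutant, 1 mM Ru(NH3)6Cl3, 1 mM CDP, 3 mM ATP, flowing through the cuvette. α2 was N-terminally His6-tagged E. coli protein, IPTG-induced in BL21(DE3) and Ni-NTA purified. Excitation was a 7 ns 355 nm pulse. Decays averaged 3–6 traces and were fitted by weighted least squares from 1 μs.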

C439S-α2 = target: T2, C439S-α2 (Escherichia coli, UniProt P00452, C439S); assay: Flash-quench transient absorption: •F3Y radical in presence of C439S-α2; assay type: biochemical
T2 sequence (P00452 1-761 C439S): T1 sequence (P00452 1-761 Y730F) with C439S, F730Y

wt-α2 = target: T3, wt-α2 (Escherichia coli, UniProt P00452); assay: Flash-quench transient absorption: •F3Y radical in presence of wt-α2; assay type: biochemical
T3 sequence (P00452 1-761): T1 sequence (P00452 1-761 Y730F) with F730Y

[2] = C439S-α2, average across three wavelengths (395, 410, 425 nm)

SMILES: CC[C@H](C)[C@H](NC(=O)[C@H](CCC(N)=O)NC(=O)CNC(=O)[C@@H](NC(=O)[C@H](CC(C)C)NC(=O)[C@H](Cc1c(F)cc(O)c(F)c1F)NC(=O)c1ccnc(-c2cc(C)ccn2)c1)C(C)C)C(=O)N[C@@H](CC(=O)O)C(=O)N[C@@H](CO)C(=O)N[C@@H](CCC(=O)O)C(=O)N[C@H](C(=O)N[C@@H](CC(=O)O)C(=O)N[C@H](C(=O)N[C@@H](CC(=O)O)C(=O)N[C@@H](CC(=O)O)C(=O)N[C@@H](CC(C)C)C(=O)N[C@@H](CO)C(=O)N[C@@H](CC(N)=O)C(=O)N[C@@H](Cc1ccccc1)C(=O)N[C@@H](CCC(N)=O)C(=O)N[C@@H](CC(C)C)C(=O)O)[C@@H](C)O)C(C)C [[Re]–F3Y–βC19] ({Isonicotinoyl(2-(4-Me-2-Py))}-[X1]LVGQIDSEVDTDDLSNFQL-OH; N-terminus and C-terminus assumed)
- decay time constant of transient signal, [Re^I]* ([1]; λdet 380 nm, 1 mM CDP, 3 mM ATP, 15 mM MgSO4, 5% glycerol): 60 ± 2 ns
- decay time constant of transient signal, [Re^I]* ([1]; λdet 480 nm): 61 ± 2 ns
- radical lifetime change / radical injection (in words) (Y730F-α2): radical injection into the surface of the protein is blocked
- •F3Y lifetime (Y730F-α2; Y730F-α2, 395 nm, 100 μM α2, pH 8.3): 14.4 ± 0.2 μs
- •F3Y lifetime (Y730F-α2; Y730F-α2, 410 nm, 100 μM α2, pH 8.3): 13.7 ± 0.2 μs
- •F3Y lifetime (Y730F-α2; Y730F-α2, 425 nm, 100 μM α2, 1 mM Ru(NH3)6Cl3, 1 mM CDP, 3 mM ATP, borate pH 8.3): 14.0 ± 0.2 μs
- radical lifetime change / radical injection (in words) (Y730F-α2; listed as [Re]–•F3Y–βC19): no significant change in radical lifetime
- •F3Y radical decay profile (in words) (C439S-α2; C439S-α2): biexponential decay owing to the contribution of a significantly shorter lifetime component
- •F3Y radical decay: small amplitude component ("on" state) (C439S-α2; C439S-α2): 20%
- amplitude of long phase (C439S-α2; C439S-α2, 395 nm): 81%
- amplitude of short phase (C439S-α2; C439S-α2, 395 nm): 19%
- •F3Y lifetime, short phase (C439S-α2; C439S-α2, 395 nm, biexponential): 2.2 ± 1 μs
- •F3Y lifetime, long phase (C439S-α2; C439S-α2, 395 nm, biexponential, 50 μM peptide, 100 μM C439S-α2, 1 mM Ru(NH3)6Cl3, 1 mM CDP, 3 mM ATP, borate pH 8.3): 17.3 ± 0.9 μs
- •F3Y lifetime, "off" state (C439S-α2; [2]): 16.9 ± 0.7 μs
- •F3Y lifetime, "on" state (C439S-α2; [2]): 2.5 ± 1.0 μs
- •F3Y radical decay profile (in words) (wt-α2; wt-α2): biexponential decay owing to the contribution of a significantly shorter lifetime component
- injection rate (wt-α2; wt-α2, Eq. 1: kox = 1/τon − 1/τoff): (3 ± 2) × 10^5 s^−1
- •F3Y lifetime, short phase (wt-α2; wt-α2, averaged across wavelengths): 3.0 ± 1.4 μs
- •F3Y lifetime, long phase (wt-α2; wt-α2, averaged across wavelengths, 50 μM peptide, 100 μM α2, 1 mM Ru(NH3)6Cl3, 1 mM CDP, 3 mM ATP, borate pH 8.3): 15.4 ± 0.5 μs

Source: article PMC3268775 (Journal of the American Chemical Society, 2012)
